ChEMBL document CHEMBL1126276, “Synthesis and antimalarial properties of 1-imino derivatives of 7-chloro-3-substituted-3,4-dihydro-1,9(2H,10H)-acridinediones and related structures” (J Med Chem, 1992)

Columns and labels:
[1] = tested on: Plasmodium berghei; test: (§1) Antimalarial activity in Plasmodium berghei infected mice (Mus musculus) after 80 mg/kg subcutaneous dose; format: functional
Summary of the method: (§2)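 […] in mice infected with a normal drug-sensitive P. berghei strain. Compound dissolved or suspended in sesame or peanut oil, given as a single subcutaneous dose 72 h postinfection.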

[2] = tested on: Plasmodium berghei; test: Antimalarial activity was measured against mice (Mus musculus) infected with Plasmodium berghei by subcutaneous administration of 320 mg/kg dose; format: organism-based; parameters: dose 320 mg/kg, route subcutaneous; settings: in vivo, sc; summary of the method: as §2
[3] = tested on: Plasmodium berghei; test: Antimalarial activity was measured against mice (Mus musculus) infected with Plasmodium berghei by subcutaneous administration of 80 mg/kg dose; format: organism-based; parameters: dose 80 mg/kg, route subcutaneous; settings: in vivo, sc; summary of the method: as §2
[4] = tested on: Plasmodium berghei; test: Antimalarial activity was measured against mice (Mus musculus) infected with Plasmodium berghei by subcutaneous administration of 160 mg/kg dose; format: organism-based; parameters: dose 160 mg/kg, route subcutaneous; settings: in vivo, sc; summary of the method: as §2
[5] = tested on: Plasmodium berghei; test: Antimalarial activity was measured against mice (Mus musculus) infected with Plasmodium berghei by subcutaneous administration of 40 mg/kg dose; format: organism-based; parameters: dose 40 mg/kg, route subcutaneous; settings: in vivo, sc; summary of the method: as §2
[6] = tested on: Plasmodium berghei; test: (§3) Antimalarial activity in Plasmodium berghei infected mice (Mus musculus) after 40 mg/kg subcutaneous dose; format: functional; summary of the method: as §2
[7] = tested on: Plasmodium berghei; test: Antimalarial activity was measured against mice (Mus musculus) infected with Plasmodium berghei by subcutaneous administration of 640 mg/kg dose; format: organism-based; parameters: dose 640 mg/kg, route subcutaneous; settings: in vivo, sc; summary of the method: as §2
[8] = tested on: Plasmodium berghei; test: (§4) Antimalarial activity in Plasmodium berghei infected mice (Mus musculus) after 20 mg/kg subcutaneous dose; format: functional; summary of the method: as §2
[9] = tested on: Plasmodium berghei; test: Antimalarial activity in Plasmodium berghei infected mice (Mus musculus) after 160 mg/kg subcutaneous dose; format: functional; summary of the method: as §2
[10] = tested on: Plasmodium berghei; test: as §3; format: functional; remark: listed apart in the source
Summary of the method: (§5)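 Normal drug-sensitive P. berghei strain in mice. Compound dissolved or suspended in sesame or peanut oil, given parenterally as a single subcutaneous dose 72 h postinfection.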

[11] = tested on: Plasmodium berghei; test: as §1; format: functional; summary of the method: as §5; remark: listed apart in the source
[12] = tested on: Plasmodium berghei; test: as §4; format: functional; summary of the method: as §5; remark: listed apart in the source
[13] = tested on: Plasmodium berghei; test: Antimalarial activity in Plasmodium berghei infected mice (Mus musculus) after subcutaneous 320 mg/kg dose; format: functional; summary of the method: as §5
[14] = tested on: Plasmodium berghei; test: Antimalarial activity in Plasmodium berghei infected mice (Mus musculus) after subcutaneous 160 mg/kg dose; format: functional; summary of the method: as §5
[15] = tested on: Plasmodium berghei; test: Antimalarial activity in Plasmodium berghei infected mice (Mus musculus) after subcutaneous 640 mg/kg dose; format: functional; summary of the method: as §5
[16] = tested on: Plasmodium berghei; test: Antimalarial activity in Plasmodium berghei infected mice (Mus musculus) after 320 mg/kg subcutaneous dose; format: functional; summary of the method: as §2
[17] = tested on: Plasmodium berghei; test: Antimalarial activity in Plasmodium berghei infected mice (Mus musculus) after 10 mg/kg subcutaneous dose; format: functional; summary of the method: as §5
[18] = tested on: Plasmodium berghei; test: Antimalarial activity was measured against mice (Mus musculus) infected with Plasmodium berghei by subcutaneous administration of 20 mg/kg dose; format: organism-based; parameters: dose 20 mg/kg, route subcutaneous; settings: in vivo, sc; summary of the method: as §2
[19] = tested on: Plasmodium berghei; test: Antimalarial activity Plasmodium berghei infected mice (Mus musculus) after 640 mg/kg subcutaneous dose; format: functional; summary of the method: as §2

| Structure (SMILES) | Delta mean survival time [1] | No. of toxic deaths [2] | No. of toxic deaths [3] | No. of toxic deaths [4] | No. of toxic deaths [5] | Delta mean survival time [6] | No. of toxic deaths [7] | Delta mean survival time [8] | Delta mean survival time [9] | No. of cured mice [10] | No. of cured mice [11] | No. of cured mice [12] | No. of cured mice [13] | No. of cured mice [14] | No. of cured mice [15] | Delta mean survival time [16] | No. of cured mice [17] | No. of toxic deaths [18] | Delta mean survival time [19] |
| --- | --- | --- | --- | --- | --- | --- | --- | --- | --- | --- | --- | --- | --- | --- | --- | --- | --- | --- | --- |
| CN(C)CCC/N=C1\CC(c2ccc(C(F)(F)F)cc2)Cc2nc3cc(Cl)ccc3c(O)c21 (configuration not stated) | 6.4 | 5 | 3 | 5 | 3 | 5.4 | 5 | 2.1 | – | – | – | – | – | – | – | – | – | – | – |
| CN(C)CCC/N=C1\CC(c2ccccc2Cl)Cc2c1c(=O)c1cc(Cl)ccc1n2O (configuration not stated) | – | – | – | 1 | 2 | 3 | 5 | – | 4 | – | – | – | – | – | – | – | – | – | – |
| CC1/C(=N\CCCN(C)C)c2c(n(O)c3ccc(Cl)cc3c2=O)CC1c1ccc(C(F)(F)F)cc1 (configuration not stated) | – | 5 | – | 5 | – | 10.2 | 5 | 8.1 | – | 2 | 5 | – | – | – | – | – | – | – | – |
| CN(C)CCC/N=C1\CC(c2ccc(Cl)cc2Cl)Cc2nc3c(Cl)cccc3c(O)c21 (configuration not stated) | – | 5 | 4 | 5 | 1 | 0.5 | 5 | 0 | – | – | – | – | – | – | – | – | – | – | – |
| CCN(CC)CC/N=C1\CC(c2ccc(C(F)(F)F)cc2)Cc2c1c(=O)c1cc(Cl)ccc1n2O (configuration not stated) | – | 1 | – | 1 | – | 10.8 | 2 | 10.5 | – | 2 | 5 | 1 | 4 | 4 | 3 | – | – | – | – |
| CCN(CC)CCC/N=C1\CC(c2ccc(C(F)(F)F)cc2)Cc2c1c(=O)c1cc(Cl)ccc1n2O (configuration not stated) | – | 3 | 3 | 3 | – | 16.8 | 5 | 10.1 | – | 3 | 2 | 2 | 2 | 2 | – | – | – | – | – |
| COc1ccccc1C1C/C(=N\CCCN(C)C)c2c(n(O)c3ccc(Cl)cc3c2=O)C1 (configuration not stated) | – | – | – | 5 | 1 | 0.3 | 5 | – | – | – | – | – | – | – | – | – | – | – | – |
| O=c1c2c(n(O)c3ccc(Cl)cc13)CC(c1cccc(C(F)(F)F)c1)C/C2=N\CCCCCN1CCCC1 (configuration not stated) | – | – | – | 5 | 4 | 0.6 | 5 | – | – | – | – | – | – | – | – | – | – | – | – |
| O=c1c2c(n(O)c3ccc(Cl)cc13)CC(c1cccc(C(F)(F)F)c1)C/C2=N\CCCCN1CCCC1 (configuration not stated) | 3.7 | 4 | – | 5 | 3 | 4.6 | 5 | – | – | – | – | – | – | – | – | 0.5 | – | – | – |
| OCCN(CCO)CCC/N=C1\CC(c2ccc(Cl)cc2Cl)Cc2nc3ccc(Cl)cc3c(O)c21 (configuration not stated) | – | – | – | – | – | 10.9 | – | 10.9 | – | 4 | 5 | 4 | 5 | 5 | 5 | – | 1 | – | – |
| C=CCNCC/N=C1\CC(c2ccc(C(F)(F)F)cc2)Cc2c1c(=O)c1cc(Cl)ccc1n2O (configuration not stated) | – | 5 | 3 | – | – | 8.4 | 5 | 7.8 | – | 2 | 1 | – | – | 5 | – | – | – | – | – |
| CN(C)CCC/N=C1\CC2(CCCCC2)Cc2c1c(=O)c1cc(Cl)ccc1n2O | – | – | – | 5 | 5 | – | 5 | – | – | – | – | – | – | – | – | – | – | – | – |
| CN(C)CCC/N=C1\CC(c2ccc(C(F)(F)F)cc2)Cc2c1c(=O)c1cc(Cl)ccc1n2O (configuration not stated) | – | 3 | – | 2 | – | – | 5 | – | – | 5 | 4 | 5 | 2 | 3 | 1 | – | – | – | – |
| CCCCNC(CC)C/N=C1\CC(c2ccc(Cl)cc2Cl)Cc2nc3ccc(Cl)cc3c(O)c21 (configuration not stated) | – | – | – | – | – | – | – | – | – | 5 | 5 | 5 | 5 | 5 | 5 | – | 4 | – | – |
| CCCC/N=C1\CC(c2ccc(Cl)c(Cl)c2)Cc2nc3ccc(Cl)cc3c(O)c21 (configuration not stated) | 1.5 | – | 3 | 5 | 4 | – | 1 | – | – | – | – | – | – | – | – | 1.2 | – | 5 | 2.5 |
| CCN(CC)CCCC/N=C1\CC(c2ccc(Cl)cc2Cl)Cc2nc3ccc(Cl)cc3c(O)c21 (configuration not stated) | – | – | – | – | – | – | – | – | – | 5 | 5 | 5 | 5 | 5 | 5 | – | 2 | – | – |
| CN(C)CCC/N=C1\CC(c2ccc(C(F)(F)F)cc2)Cc2nc3ccccc3c(O)c21 (configuration not stated) | – | – | – | 5 | 5 | – | 5 | 5.3 | – | – | – | – | – | – | – | – | – | 1 | – |
| CCN(CC)CCCC(C)/N=C1\CC(c2ccc(C(F)(F)F)cc2)Cc2nc3ccc(Cl)cc3c(O)c21 (configuration not stated) | – | 2 | 1 | – | – | – | – | 10.8 | – | 5 | 4 | 3 | 3 | 5 | 2 | – | – | – | 3.3 |
| CN(C)CCC/N=C1\CC(c2ccc(C(F)(F)F)cc2)Cc2nc3ccc(Cl)cc3c(O)c21 (configuration not stated) | – | 2 | – | 1 | – | – | 3 | 10.4 | – | 5 | 5 | 3 | 2 | 3 | 2 | – | – | – | – |
| CCN(CC)CC/N=C1\CC(c2ccc(Cl)cc2Cl)Cc2nc3ccc(Cl)cc3c(O)c21 (configuration not stated) | – | – | – | – | – | – | – | – | – | 5 | 5 | 5 | 5 | 5 | 5 | – | 5 | – | – |
| CCn1c2c(c(=O)c3cc(Cl)ccc31)C(=O)CC(c1ccc(C(F)(F)F)cc1)C2 (configuration not stated) | – | – | – | 2 | 2 | 0 | 1 | – | 0 | – | – | – | – | – | – | – | – | – | 0 |
| O=C1CC(c2ccc(C(F)(F)F)cc2)Cc2c1c(=O)c1cc(Cl)c(F)cc1n2O (configuration not stated) | – | 5 | 5 | 5 | 5 | – | 5 | 9 | – | – | – | – | – | – | – | – | – | – | – |
| Oc1c2c(nc3ccc(Cl)cc13)CC(c1ccc(Cl)cc1Cl)C/C2=N\CCCN1CCCC1 (configuration not stated) | – | – | – | – | – | – | – | 22.9 | – | 5 | 5 | 4 | 5 | 5 | 5 | – | 1 | – | – |
